The term inhibition in vivo denotes the change of the read-out against control, counted positive when it falls.

In this experiment the test system is Rattus norvegicus. The experiment is described as follows: Antiinflammatory activity in Wistar rat assessed as inhibition of carrageenan-induced paw edema at 150 mg/kg, po administered 1 hr before carrageenan challenge measured after 3 hrs relative to vehicle treated control. In kind it is functional. The method, boiled down:
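Male Wistar rats given aspirin orally at 150 mg/kg, 1 h before intraplantar carrageenan (0.1 mL of 1% suspension) into the right hind paw. Hind paw edema read by plethysmometer 3 h after carrageenan; reduction taken relative to vehicle group.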
(The carrageenan paw model is a standard test of acute inflammation.)

In the case of `CC(=O)Oc1ccccc1C(=O)O` [ASPIRIN], the inhibition in vivo at 150 mg/kg was 38%.
